In ChEMBL document CHEMBL1770090, “Synthesis, antimicrobial, antioxidant, anti-hemolytic and cytotoxic evaluation of new imidazole-based heterocycles” (Eur J Med Chem, 2011):
Values after ≈ are worked out from the molar mass of the structure shown.

Experiments:
[1] = Antioxidant activity assessed as ABTS radical scavenging activity at 2 mM; assay type: functional
How it was run: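 ABTS (60 µM, 2 mL) was oxidized with MnO2 (25 mg/mL, 3 mL) in 0.1 M phosphate buffer pH 7, then centrifuged and filtered, with A734 adjusted to about 0.5. 50 µL of 2 mM compound in MeOH/phosphate buffer (1:1) was added. Colour loss expressed as % inhibition. L-ascorbic acid was the standard; blank and negative controls used MeOH/buffer.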

[2] = tested on: Pseudomonas aeruginosa; experiment: Antimicrobial activity against Pseudomonas aeruginosa ATCC 27953 after 24 hrs by agar well diffusion method; assay type: functional
How it was run: (§1)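 Agar well diffusion. Inocula of 100 µL: bacteria 1 × 10^8 CFU/mL on nutrient agar, yeast 1 × 10^6 CFU/mL on Sabouraud dextrose agar, fungi 1 × 10^4 spore/mL on potato dextrose agar. 10 mm wells received 100 µL of compound at 100 mg/mL in DMSO. Bacteria incubated 24 h at 37 °C, fungi 48 h at 28 °C. Controls were DMSO, ciprofloxacin 50 µg/mL and ketoconazole 50 µg/mL. Inhibition zone diameter in mm, scored N.A. to ++++, average of triplicates.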

[3] = tested on: Bacillus subtilis; experiment: Antimicrobial activity against Bacillus subtilis ATCC 6633 after 24 hrs by agar well diffusion method; assay type: functional; how it was run: as §1
[4] = tested on: Escherichia coli; experiment: Antimicrobial activity against Escherichia coli ATCC 25922 after 24 hrs by agar well diffusion method; assay type: functional; how it was run: as §1
[5] = tested on: Candida albicans; experiment: Antimicrobial activity against Candida albicans NRRL Y-477 after 48 hrs by agar well diffusion method; assay type: functional; how it was run: as §1
[6] = tested on: Klebsiella pneumoniae; experiment: Antimicrobial activity against Klebsiella pneumoniae ATCC 13883 after 24 hrs by agar well diffusion method; assay type: functional; how it was run: as §1
[7] = Antioxidant activity in rat erythrocytes assessed as inhibition of peroxyl radicals-induced hemolysis at 2 mM after 2 hrs; assay type: functional; conditions: Erythrocyte, read-out: INH
How it was run: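 Rat blood from cardiac puncture, heparinized. Erythrocytes were washed three times in 0.15 M NaCl. A 10% suspension in PBS pH 7.4 was mixed with an equal volume of 200 mM AAPH in PBS containing sample, then shaken at 37 °C for 2 h. Mixture diluted with 8 volumes of PBS and centrifuged; supernatant A540 compared with a water-lysed sample for complete hemolysis. L-ascorbic acid was the positive control. Mean ± SD.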

[8] = tested on: Staphylococcus aureus; experiment: Antimicrobial activity against Staphylococcus aureus ATCC 29213 after 24 hrs by agar well diffusion method; assay type: functional; how it was run: as §1
[9] = Cytotoxicity against mouse EAC cells assessed as cell viability using trypan blue staining after 2 hrs by hemocytometer analysis; assay type: functional, cell-based; conditions: Ehrlich
[10] = tested on: Aspergillus niger; experiment: Antimicrobial activity against Aspergillus niger after 48 hrs by agar well diffusion method; assay type: functional; how it was run: as §1
[11] = tested on: Priestia megaterium; experiment: Antimicrobial activity against Bacillus megaterium ATCC 9885 after 24 hrs by agar well diffusion method; assay type: functional; how it was run: as §1
[12] = tested on: Staphylococcus aureus; experiment: Antimicrobial activity against Staphylococcus aureus ATCC 29213 after 24 hrs by two fold serial dilution technique; assay type: functional; conditions: ATCC 29213, 24 h
How it was run: (§2)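 Tested only compounds giving inhibition zones ≥ 16 mm, by two-fold serial dilution in nutrient broth. Final concentrations were […], 175, 87.5, 43.8 and 21.9 µg/mL. Each 5 mL tube received 0.1 mL inoculum of about 1 × 10^8 CFU/mL and was incubated 24 h at 37 °C. MIC was the lowest concentration with no growth.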

[13] = tested on: Bacillus subtilis; experiment: Antimicrobial activity against Bacillus subtilis ATCC 6633 after 24 hrs by two fold serial dilution technique; assay type: functional; conditions: ATCC 6633, 24 h; how it was run: as §2

SMILES | inhibition [1] | diameter of the inhibition zone (DIZ) [2] | diameter of the inhibition zone (DIZ) [3] | diameter of the inhibition zone (DIZ) [4] | diameter of the inhibition zone (DIZ) [5] | diameter of the inhibition zone (DIZ) [6] | percent hemolysis at 2000 µM [7] | diameter of the inhibition zone (DIZ) [8] | IC50 [9] | diameter of the inhibition zone (DIZ) [10] | diameter of the inhibition zone (DIZ) [11] | MIC [12] | MIC [13]
C/C(=N\N=C1\NC(=O)/C(=C/c2cn(-c3ccccc3)nc2-c2cccs2)S1)c1nc(-c2ccccc2)[nH]c1C | 76.2% | <=4 mm | <=4 mm | <=4 mm | <=4 mm | <=4 mm | 3.45% | <=4 mm | 8.25 µg/mL (≈ 15 µM) | <=4 mm | <=4 mm | – | –
C/C(=N\N=C1\NC(=O)/C(=C/c2cn(-c3ccccc3)nc2-c2cc3ccccc3o2)S1)c1nc(-c2ccccc2)[nH]c1C | 35.9% | <=4 mm | <=4 mm | <=4 mm | <=4 mm | <=4 mm | 1.5% | <=4 mm | 125 µg/mL (≈ 215 µM) | <=4 mm | <=4 mm | – | –
C/C(=N\N=C1\N=C(c2ccccc2)CS1)c1nc(-c2ccccc2)[nH]c1C | 79.3% | 10 mm | 16 mm | 10 mm | <=4 mm | 10 mm | 2.75% | 16 mm | 19.5 µg/mL (≈ 52.2 µM) | <=4 mm | <=4 mm | 29.1 µg/mL (≈ 77.9 µM) | 43.8 µg/mL (≈ 117 µM)
C/C(=N\N=C1\NC(=O)/C(=C/c2ccc(F)cc2)S1)c1nc(-c2ccccc2)[nH]c1C | 79.2% | <=4 mm | <=4 mm | <=4 mm | <=4 mm | <=4 mm | 1.4% | <=4 mm | 14.5 µg/mL (≈ 34.6 µM) | <=4 mm | <=4 mm | – | –
C/C(=N\NC(=O)CC#N)c1nc(-c2ccccc2)[nH]c1C | 48.2% | <=4 mm | <=4 mm | <=4 mm | <=4 mm | <=4 mm | 3.65% | <=4 mm | 125 µg/mL (≈ 445 µM) | <=4 mm | <=4 mm | – | –
C/C(=N\N=C1\N=C2N=c3ccccc3=NC2S1)c1nc(-c2ccccc2)[nH]c1C (stereo not drawn) | 37.4% | <=4 mm | <=4 mm | <=4 mm | <=4 mm | <=4 mm | 1.1% | <=4 mm | 4.25 µg/mL (≈ 10.6 µM) | <=4 mm | <=4 mm | – | –
C/C(=N\NC(=O)/C(C#N)=C\c1cn(-c2ccccc2)nc1-c1cc2ccccc2o1)c1nc(-c2ccccc2)[nH]c1C | 34.6% | <=4 mm | <=4 mm | <=4 mm | <=4 mm | <=4 mm | 5.55% | <=4 mm | 125 µg/mL (≈ 227 µM) | <=4 mm | <=4 mm | – | –
CC1=NC(=N/N=C(\C)c2nc(-c3ccccc3)[nH]c2C)/S/C1=N\Nc1ccc(Cl)cc1 | 40.7% | <=4 mm | <=4 mm | <=4 mm | <=4 mm | <=4 mm | 1.7% | <=4 mm | 20.2 µg/mL (≈ 45 µM) | <=4 mm | <=4 mm | – | –
C/C(=N\N=C1\N=C(c2cc3ccccc3o2)CS1)c1nc(-c2ccccc2)[nH]c1C | 39.9% | <=4 mm | <=4 mm | <=4 mm | <=4 mm | <=4 mm | 1.9% | <=4 mm | 21.5 µg/mL (≈ 52 µM) | <=4 mm | <=4 mm | – | –
O=C1O[C@H]([C@@H](O)CO)C(O)=C1O [ASCORBIC ACID] | 88.6% | – | – | – | – | – | 0.85% | – | – | – | – | – | –
C/C(=N\NC(N)=S)c1nc(-c2ccccc2)[nH]c1C | 60.2% | <=4 mm | 16 mm | <=4 mm | <=4 mm | 10 mm | 2.45% | 5 mm | 4.18 µg/mL (≈ 15.3 µM) | <=4 mm | 10 mm | – | 87.5 µg/mL (≈ 320 µM)
CC(=O)N1CCN(c2ccc(OCC3COC(Cn4ccnc4)(c4ccc(Cl)cc4Cl)O3)cc2)CC1 (stereo not drawn) [KETOCONAZOLE] | – | <=4 mm | <=4 mm | <=4 mm | >=21 mm | <=4 mm | – | <=4 mm | – | >=21 mm | <=4 mm | – | –
CC1=NC(=N/N=C(\C)c2nc(-c3ccccc3)[nH]c2C)/S/C1=N\Nc1ccccc1 | 44.4% | <=4 mm | <=4 mm | <=4 mm | <=4 mm | <=4 mm | 6.4% | <=4 mm | 20.2 µg/mL (≈ 48.7 µM) | <=4 mm | <=4 mm | – | –
C/C(=N\N=C1\N=C(c2cc3ccccc3oc2=O)CS1)c1nc(-c2ccccc2)[nH]c1C | 61.6% | <=4 mm | <=4 mm | <=4 mm | <=4 mm | <=4 mm | 2.5% | <=4 mm | 125 µg/mL (≈ 283 µM) | <=4 mm | <=4 mm | – | –
C/C(=N/NC(=O)c1cc2ccc(O)cc2oc1=N)c1nc(-c2ccccc2)[nH]c1C | 4.56% | <=4 mm | <=4 mm | <=4 mm | <=4 mm | <=4 mm | 5.55% | <=4 mm | 150 µg/mL (≈ 375 µM) | <=4 mm | <=4 mm | – | –
O=c1[nH]cc(F)c(=O)[nH]1 [FLUOROURACIL] | – | – | – | – | – | – | – | – | 1.5 µg/mL (≈ 11.5 µM) | – | – | – | –
C/C(=N\NC(=O)/C(C#N)=C\c1cn(-c2ccccc2)nc1-c1cccs1)c1nc(-c2ccccc2)[nH]c1C | 34.6% | <=4 mm | <=4 mm | <=4 mm | <=4 mm | <=4 mm | 5.55% | <=4 mm | 125 µg/mL (≈ 242 µM) | <=4 mm | <=4 mm | – | –
